Laboratory results reported in ChEMBL document CHEMBL1122201, “Carboxyimamidate, a low-molecular-weight polyelectrolyte with antitumor properties and low toxicity” (1982).
Where “and” joins values, the source holds several entries; their conditions need not be identical. Equal entries are not always repeated.

Legend:
[1] = system: Mus musculus; assay: Average proportion of total treated mice without palpable tumors was determined in the subcutaneous Lewis Lung Carcinoma model at a dose of 100-125 (mg/kg)/day; assay type: functional
In short: (§1)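 Sc-implanted Lewis lung carcinoma in mice, groups of 10. Agent dissolved in sterile saline and given daily on days 1-5, 1-8 or 1-10, ip or sc (0.5 mL/mouse). Each experiment had 3 or 4 untreated control groups of 10. The read-out was the average proportion of treated mice without palpable tumor on day 14, pooled over independent experiments as mean ± SE.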

[2] = system: Mus musculus; assay: Average proportion of total treated mice without palpable tumors was determined in the subcutaneous Lewis Lung Carcinoma model at a dose of 900-1000 (mg/kg)/day; assay type: functional; in short: as §1
[3] = system: Mus musculus; assay: Percent increase of mean life span of treated groups relative to the mean of the untreated control groups in the subcutaneous Lewis Lung Carcinoma model at a dose of 100-125 mg/kg/day; assay type: functional
In short: (§2)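 Lewis lung carcinoma model in mice, groups of 10. Dosing daily on days 1-5, 1-8 or 1-10, ip or subcutaneous. Dose ranges pooled from nine independent experiments run at different levels. ILS is the percent increase in mean life span, excluding cures, over the mean of 3 or 4 untreated control groups of 10. Survivors scored at day 60.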

[4] = system: Mus musculus; assay: Percent increase of mean life span of treated groups relative to the mean of the untreated control groups in the subcutaneous Lewis Lung Carcinoma model at a dose of 1200-1500 (mg/kg)/day; assay type: functional; in short: as §2
[5] = system: Mus musculus; assay: Percent increase of mean life span of treated groups relative to the mean of the untreated control groups in the subcutaneous Lewis Lung Carcinoma model at a dose of 158-251 (mg/kg)/day; assay type: functional; in short: as §2
[6] = system: Mus musculus; assay: Percent increase of mean life span of treated groups relative to the mean of the untreated control groups in the subcutaneous Lewis Lung Carcinoma model at a dose of 2400-2512 (mg/kg)/day; assay type: functional; in short: as §2
[7] = system: Mus musculus; assay: Percent increase of mean life span of treated groups relative to the mean of the untreated control groups in the subcutaneous Lewis Lung Carcinoma model at a dose of 300-400 (mg/kg)/day; assay type: functional; in short: as §2
[8] = system: Mus musculus; assay: Percent increase of mean life span of treated groups relative to the mean of the untreated control groups in the subcutaneous Lewis Lung Carcinoma model at a dose of 500-600 (mg/kg)/day; assay type: functional; in short: as §2
[9] = system: Mus musculus; assay: Percent increase of mean life span of treated groups relative to the mean of the untreated control groups in the subcutaneous Lewis Lung Carcinoma model at a dose of 62-75 (mg/kg)/day; assay type: functional; in short: as §2
[10] = system: Mus musculus; assay: Percent increase of mean life span of treated groups relative to the mean of the untreated control groups in the subcutaneous Lewis Lung Carcinoma model at a dose of 900-1000 (mg/kg)/day; assay type: functional; in short: as §2
[11] = species: Mus musculus; assay: Increase in mean life span was measured against EMT6 mammary carcinoma cells; assay type: functional
In short: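 EMT6 given as sc trochar implants in C3H mice, groups of 10. Drug given ip in sterile saline, 0.5 mL/mouse, at or below the maximally tolerated dose for the schedule. Mean life span excludes long-term tumor-free survivors. Animals held 60 days after implantation; Student's t test against untreated controls.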

[12] = species: Mus musculus; assay: Increase in mean life span was measured against Gardner lymphosarcoma cells; assay type: functional
In short: (§3)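 10^6 Trypan blue-excluding cells implanted ip (P815 sc) in groups of 10 mice: B6D2F1 for L5178Y and P815, BALB/c for ADJ-PC6, C3H for Gardner. Drug given ip in sterile saline, 0.5 mL/mouse, at or below the maximally tolerated dose for the schedule. ILS excludes long-term tumor-free survivors. Animals held 60 days; Student's t test against untreated controls.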

[13] = species: Mus musculus; assay: Increase in mean life span was measured against L5178 Y leukemia cells; assay type: functional; in short: as §3
[14] = species: Mus musculus; assay: Increase in mean life span was measured against M5076 ovarian tumor; assay type: functional
In short: (§4)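 Tumor brei, 10%, 0.5 mL, implanted sc in groups of 10 mice: CD2F1 for Nettesheim and Madison, B6D2F1 for M5076. M5076 also implanted ip with the same inoculum; Madison im at 0.2 mL. Drug given ip in saline, 0.5 mL/mouse, at or below the maximally tolerated dose. ILS excludes long-term survivors. Animals held 60 days; t test.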

[15] = species: Mus musculus; assay: Increase in mean life span was measured against M5076 ovarian tumor cells; assay type: functional; in short: as §4
[16] = species: Mus musculus; assay: Increase in mean life span was measured against Madison 109 lung carcinoma cells; assay type: functional, M109; in short: as §4
[17] = species: Mus musculus; assay: Increase in mean life span was measured against Nettesheim lung carcinoma cells; assay type: functional; in short: as §4
[18] = species: Mus musculus; assay: Increase in mean life span was measured against colon carcinoma; assay type: functional
[19] = species: Mus musculus; assay: Increase in mean life span was measured against colon carcinoma 26; assay type: functional
In short: (§5)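 Colon carcinoma 26: 0.5 mL of 1% brei implanted sc or ip in groups of 10 CD2F1 mice. Drug given ip in sterile saline, 0.5 mL/mouse, at or below the maximally tolerated dose for the schedule. Mean life span excludes long-term tumor-free survivors. Animals held 60 days; Student's t test against untreated controls.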

[20] = species: Mus musculus; assay: Increase in mean life span was measured against colon carcinoma 26 cells; assay type: functional, Colon 26; in short: as §5
[21] = system: Mus musculus; assay: Average proportion of total treated mice without palpable tumors was determined in the subcutaneous Lewis Lung Carcinoma model at a dose of 1200-1500 (mg/kg)/day; assay type: functional; in short: as §1
[22] = system: Mus musculus; assay: Average proportion of total treated mice without palpable tumors was determined in the subcutaneous Lewis Lung Carcinoma model at a dose of 158-251 (mg/kg)/day; assay type: functional; in short: as §1
[23] = system: Mus musculus; assay: Average proportion of total treated mice without palpable tumors was determined in the subcutaneous Lewis Lung Carcinoma model at a dose of 2400-2512 (mg/kg)/day; assay type: functional; in short: as §1
[24] = system: Mus musculus; assay: Average proportion of total treated mice without palpable tumors was determined in the subcutaneous Lewis Lung Carcinoma model at a dose of 300-400 (mg/kg)/day; assay type: functional; in short: as §1
[25] = system: Mus musculus; assay: Average proportion of total treated mice without palpable tumors was determined in the subcutaneous Lewis Lung Carcinoma model at a dose of 500-600 (mg/kg)/day; assay type: functional; in short: as §1
[26] = system: Mus musculus; assay: Average proportion of total treated mice without palpable tumors was determined in the subcutaneous Lewis Lung Carcinoma model at a dose of 62-75 (mg/kg)/day; assay type: functional; in short: as §1
[27] = system: Mus musculus; assay: Proportion of survivors was determined on the 60th day at a dose of 100-125 mg/kg/day; assay type: functional; in short: as §2
[28] = system: Mus musculus; assay: Proportion of survivors was determined on the 60th day at a dose of 1200-1500 (mg/kg)/day; assay type: functional; in short: as §2
[29] = system: Mus musculus; assay: Proportion of survivors was determined on the 60th day at a dose of 158-251 mg/kg/day; assay type: functional; in short: as §2
[30] = system: Mus musculus; assay: Proportion of survivors was determined on the 60th day at a dose of 2400-2512 (mg/kg)/day; assay type: functional; in short: as §2
[31] = system: Mus musculus; assay: Proportion of survivors was determined on the 60th day at a dose of 500-600 mg/kg/day; assay type: functional; in short: as §2
[32] = system: Mus musculus; assay: Proportion of survivors was determined on the 60th day at a dose of 62-75 mg/kg/day; assay type: functional; in short: as §2
[33] = system: Mus musculus; assay: Proportion of survivors was determined on the 60th day at a dose of 900-1000 mg/kg/day; assay type: functional; in short: as §2
[34] = species: Mus musculus; assay: Increase in mean life span was measured against ADJ-PC6 plasmacytoma cells; assay type: functional; in short: as §3
[35] = species: Mus musculus; assay: Increase in mean life span was measured against B16 melanoma cells; assay type: functional
[36] = species: Mus musculus; assay: Increase in mean life span was measured against B16 melanoma cells carcinoma 26; assay type: functional
[37] = system: Mus musculus; assay: Ratio of mean tumor volume of treated groups to that of the mean of total untreated controls in the subcutaneous Lewis Lung Carcinoma model at a dose of 100-125 (mg/kg)/day; assay type: functional
In short: (§6)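 Mice bearing sc Lewis lung carcinoma (groups of 10) received the saline-dissolved agent daily on days 1-5, 1-8 or 1-10, ip or sc. Perpendicular tumor diameters were measured with vernier calipers on day 14, and volume was taken as 0.5 × length × width². T/C is treated mean volume over the mean of all untreated controls (3-4 groups of 10), pooled across experiments as mean ± SE.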

[38] = system: Mus musculus; assay: Ratio of mean tumor volume of treated groups to that of the mean of total untreated controls in the subcutaneous Lewis Lung Carcinoma model at a dose of 1200-1500 mg/kg/day; assay type: functional; in short: as §6
[39] = system: Mus musculus; assay: Ratio of mean tumor volume of treated groups to that of the mean of total untreated controls in the subcutaneous Lewis Lung Carcinoma model at a dose of 158-251 (mg/kg)/day; assay type: functional; in short: as §6
[40] = system: Mus musculus; assay: Ratio of mean tumor volume of treated groups to that of the mean of total untreated controls in the subcutaneous Lewis Lung Carcinoma model at a dose of 2400-2512 (mg/kg)/day; assay type: functional; in short: as §6
[41] = system: Mus musculus; assay: Ratio of mean tumor volume of treated groups to that of the mean of total untreated controls in the subcutaneous Lewis Lung Carcinoma model at a dose of 300-400 (mg/kg)/day; assay type: functional; in short: as §6
[42] = system: Mus musculus; assay: Ratio of mean tumor volume of treated groups to that of the mean of total untreated controls in the subcutaneous Lewis Lung Carcinoma model at a dose of 500-600 (mg/kg)/day; assay type: functional; in short: as §6
[43] = system: Mus musculus; assay: Ratio of mean tumor volume of treated groups to that of the mean of total untreated controls in the subcutaneous Lewis Lung Carcinoma model at a dose of 62-75 mg/kg/day; assay type: functional; in short: as §6
[44] = system: Mus musculus; assay: Ratio of mean tumor volume of treated groups to that of the mean of total untreated controls in the subcutaneous Lewis Lung Carcinoma model at a dose of 900-1000 mg/kg/day; assay type: functional; in short: as §6
[45] = system: Mus musculus; assay: Proportion of survivors was determined on the 60th day at a dose of 300-400 (mg/kg)/day; assay type: functional; in short: as §2
[46] = species: Mus musculus; assay: Tumor weight inhibition against colon carcinoma 38
[47] = species: Mus musculus; assay: Tumor weight inhibition against colon carcinoma 26
[48] = species: Mus musculus; assay: Tumor weight inhibition against B16 melanoma cells
[49] = species: Mus musculus; assay: Tumor weight inhibition against M5076 ovarian tumor
[50] = species: Mus musculus; assay: Tumor weight inhibition against P815 mastocytoma cells
[51] = system: Walker carcinosarcoma 256 (Rattus norvegicus); assay: Tumor weight inhibition Walker carcinosarcoma cells against
[52] = species: Mus musculus; assay: Tumor weight inhibition against EMT6 mammary carcinoma cells
[53] = species: Mus musculus; assay: Tumor weight inhibition against Nettesheim lung carcinoma cells
[54] = species: Mus musculus; assay: Tumor weight inhibition against Madison 109 lung carcinoma cells
[55] = species: Rattus norvegicus; assay: Increase in mean life span was measured against Walker carcinosarcoma cells

`CC(c1ccccc1)C1C(=O)NC(=O)C1CCC(C(N)=O)C(CCC(CC(=O)O)C(N)=O)C(=O)O.N.N` (stereo not given) gave an Average proportion [1] of 0.1, an Average proportion [2] of 0.47 and an ILS [3] of 12%. For the same compound, the ILS [4] was 24%, the ILS [5] was 15% and the ILS [6] was -28%. For the same compound, the ILS [7] was 17%, the ILS [8] was 15% and the ILS [9] was 12%. For the same compound, the ILS [10] was 19%, the ILS [11] was 13% and the ILS [12] was 4%. The ILS [13] was 5%, the ILS [14] was 20% and the ILS [15] was 40%. For the same compound, the ILS [16] was 27% and 23% and 20%, the ILS [17] was 6% and the ILS [18] was 14%. For the same compound, the ILS [19] was 22%, the ILS [20] was 48% and 31% and 75% and the Average proportion [21] was 0.48. It also gave an Average proportion [22] of 0.14, an Average proportion [23] of 0.6 and an Average proportion [24] of 0.27. It also gave an Average proportion [25] of 0.29, an Average proportion [26] of 0.08 and a Proportion of survivors [27] of 0.04. It also gave a Proportion of survivors [28] of 0.21, a Proportion of survivors [29] of 0.04 and a Proportion of survivors [30] of 0.13. For the same compound, the Proportion of survivors [31] was 0.12, the Proportion of survivors [32] was 0.03 and the Proportion of survivors [33] was 0.21. For the same compound, the ILS [34] was 24%, the ILS [35] was 21% and 11% and the ILS [36] was 7%. For the same compound, the T/C [37] was 0.62, the T/C [38] was 0.16 and the T/C [39] was 0.58. For the same compound, the T/C [40] was 0.1, the T/C [41] was 0.4 and the T/C [42] was 0.32. The T/C [43] was 0.59, the T/C [44] was 0.17 and the Proportion of survivors [45] was 0.09. The TWI [46] was 44, the TWI [47] was 70 and the TWI [48] was 74. For the same compound, the TWI [49] was 89, the TWI [50] was 60 and 53 and the TWI [51] was 21. The TWI [52] was 14, the TWI [53] was 39 and the TWI [54] was 67 and 78 and 50. The ILS [55] was 3%.
